A selection: hits, their analogues and other compounds. The true share with any hit is near 3.5%.
RGS4 block: human RGS4 inhibition; B-score at 10 µM; P49798; HEK293 M3R/RGS4 inducible, Fluo-4 calcium flux; stronger effect = higher value; triggered by carbachol at its EC20; 310,000 compounds, 0.45% hits; AID 463165;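 active = B-score, a plate-corrected calcium signal, over three deviations above library mean, with baseline fluorescence within five deviations of library mean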;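 note: RGS4 expression induced by doxycycline in cells with stable M3 receptor; B-score is computed from the integrated fluorescence ratio over baseline after carbachol; higher B-score means a larger calcium signal and so more RGS4 inhibition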
Target sequence (P49798 whole entry, looked up): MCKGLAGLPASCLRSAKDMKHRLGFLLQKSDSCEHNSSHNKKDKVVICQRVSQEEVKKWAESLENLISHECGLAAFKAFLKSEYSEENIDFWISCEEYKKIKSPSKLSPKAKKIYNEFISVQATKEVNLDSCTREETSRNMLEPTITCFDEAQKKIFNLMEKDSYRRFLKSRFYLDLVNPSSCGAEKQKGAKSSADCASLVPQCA
RGS4 pot: RGS4 potentiation or activation; HEK293 M3R/inducible RGS4, carbachol calcium flux Fluo4; stronger effect = lower value; AID 463111; B-score at 10 µM; 310,000 compounds, 0.92% hits;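 active = B-score of the integrated calcium signal more than 4 SD below the library mean, with starting fluorescence not abnormally high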;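 note: negative B-score means reduced calcium response which marks RGS4 activation or potentiation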
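test system = M3R-expressing HEK293 line, RGS4 induced by doxycycline | probe or stimulus = carbachol at ECmax as muscarinic agonist stimulus | timing = dye loading 30 min 37 °C, buffer rest 30 min RT | signal = calcium dye Fluo4 fluorescence | evaluation = B score from integrated fluorescence ratio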
MrgX1 agonist: human MrgX1 receptor agonism, primary screen; B-score at 10 µM; AID 588627; MrgX1-HEK293 cells, Fluo-4 calcium fluorescence, agonist mode; stronger effect = higher value; 310,000 compounds, 0.44% hits;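 active = calcium response B-score plate-corrected fluorescence ratio at least 3 library SD, with starting fluorescence B-score inside 5 SD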
Target sequence (Q96LB2 whole entry, looked up): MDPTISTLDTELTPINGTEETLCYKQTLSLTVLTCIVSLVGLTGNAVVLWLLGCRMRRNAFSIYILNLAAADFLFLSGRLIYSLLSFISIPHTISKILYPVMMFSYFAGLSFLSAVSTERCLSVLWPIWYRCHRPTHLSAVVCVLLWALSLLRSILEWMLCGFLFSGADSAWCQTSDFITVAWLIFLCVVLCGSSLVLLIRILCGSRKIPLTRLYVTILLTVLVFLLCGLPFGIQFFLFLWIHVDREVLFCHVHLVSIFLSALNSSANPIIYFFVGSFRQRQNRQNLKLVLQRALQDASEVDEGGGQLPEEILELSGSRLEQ
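Test system: HEK293 cells stably expressing human MrgX1 receptor; amount: 15,000 cells per well; doses: compound delivered in addition one of three; times: overnight plating before 1 h dye loading; detection: Fluo-4 NW calcium-flux fluorescence, kinetic read; read-out basis: B-scored fluorescence response ratio; controls: positive and negative controls per plate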
MrgX1 allo act: human MrgX1 positive allosteric modulation, primary screen; Q96LB2; MrgX1-HEK293, Fluo-4 calcium flux, FDSS; stronger effect = higher value; B-score at 10 µM; 310,000 compounds, 0.63% hits; AID 588675;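 active = plate-corrected calcium response at least 3 library SD above typical, normal starting fluorescence, not activating the receptor alone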;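 note: compound read alongside a low EC10 to EC30 dose of BAM8-22 agonist; peak minus trough fluorescence over baseline measured at the second addition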
MrgX1 antag: human MrgX1 receptor antagonism, primary screen; B-score at 10 µM; Q96LB2; MRGX1-HEK293 calcium flux, Fluo-4, BAM8-22 antagonism; stronger effect = lower value; 310,000 compounds, 1.3% hits; AID 588676;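 active = calcium-response B-score plate-corrected more than 3 library SD below zero, starting fluorescence within 5 deviations, no agonist response on first addition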;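 note: peak minus trough fluorescence over baseline after final BAM8-22 challenge near maximal dose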
Active calls of the source: *; i = inactive; nt = no result shown.

SMILES | RGS4 block | RGS4 pot | MrgX1 agonist | MrgX1 allo act | MrgX1 antag
Cn1ccnc1COc1ccc(/C=N/O)cc1 | i | i | i | i | i
CN(c1ncnc(N)c1[N+](=O)[O-])C1CCCCC1 | i | i | 27* | i | i
C#CCOCCOCCOCCNc1nc(N2CCN(C(=O)CCCCCCCCCCNC(=O)[C@H](CCCCN)n3cc(C[C@@H](C)CC)nn3)CC2)nc(N2CCN(C(=O)CCCCCCCCCCNC(=O)[C@H](CCCCN)n3cc(C[C@@H](C)CC)nn3)CC2)n1 | nt | nt | 89* | i | i
CNC(=O)CN(c1ccc(Oc2ccccc2)cc1)S(=O)(=O)c1ccc(C)cc1 | i | i | i | i | i
C#CCOCCOCCOCCNc1nc(N2CCN(C(=O)CCCCCCCCCCNC(=O)[C@H]([C@@H](C)CC)n3cc(CCCCN=C(N)N)nn3)CC2)nc(N2CCN(C(=O)CCCCCCCCCCNC(=O)[C@H]([C@@H](C)CC)n3cc(CCCCN=C(N)N)nn3)CC2)n1 | nt | nt | 38* | i | i
CC[C@H](C)C(N)c1cn(C(CCCN=C(N)N)C(=O)N2CCNCC2)nn1 (stereo partly drawn) | nt | nt | i | i | i
CC(C)NS(=O)(=O)c1ccc(OCC(=O)N2CCc3ccccc3C2)cc1 | i | i | i | i | i
CCC1=NN(C(=O)c2ccc(Br)cc2)C(O)(c2ccccc2)C1 (stereo not drawn) | i | i | 30* | i | i
CN(C)CCCN(Cc1ccccc1)C(=S)Nc1ccc(SC(F)F)cc1 | i | -7.3* | i | i | i
Cc1ccc(C)c(NC(=O)C2CC3c4ccccc4C2c2ccccc23)c1 (stereo not drawn) | i | i | i | i | -5.5*
CCOC(=O)c1c(NC(=O)CN2CCOCC2)sc2c1CCCC2=O | i | i | i | i | i
CCN(CC)c1ccc(/C=C/c2ccc3ccc(OC)cc3[n+]2CC)cc1 | i | -8.5* | i | i | -9.3*
C/C(=N\NC(=O)CCC(=O)Nc1ccc(C)c(C)c1)C1CC1 | i | i | i | i | i
CN(C)CCCN1C(=O)C(O)=C(C(=O)c2cccs2)C1c1cccc([N+](=O)[O-])c1 (stereo not drawn) | i | i | i | 6.6* | i
Cc1ccc(NC(=O)C2CCCN(S(=O)(=O)c3cccc4cccnc34)C2)cc1 (stereo not drawn) | i | i | i | i | i
CCOc1cc(/C=C2\C(=N)N3N=C(CC)SC3=NC2=O)ccc1OCCOc1ccc(NC(C)=O)cc1 | i | i | i | i | i
O=C(Cc1cccc2ccccc12)Nc1ccc(Br)cc1C(=O)O | i | i | i | i | -6.3*
Cc1ccc(COC(=O)CCN=C2NS(=O)(=O)c3ccccc32)cc1 | i | i | i | i | i
Cc1cccc(C(=O)OC(C)C(=O)NC(=O)NC2CCCCC2)c1O (stereo not drawn) | i | i | i | i | i
O=C(O)c1ccc(N=Nc2c(O)[nH]c3cc(Cl)ccc23)cc1 | i | i | i | i | -6*
COc1ccccc1C(=O)NNC1=C(C(=O)C(F)(F)F)CCC1 | i | i | 39* | i | i
O=C(COC(=O)/C=C/c1ccco1)Nc1ccc(F)cc1Cl | i | i | i | i | i
CCCc1sc(N/N=C/c2ccccn2)nc1-c1ccc(F)cc1 | 6.5* | i | i | i | i
CCN(CC)CCOC(=O)c1ccc(NC(=O)c2ccc(Cl)c(S(=O)(=O)N3CCCCCC3)c2)cc1 | i | i | i | i | -6.8*
C/C(=N/NC(=O)CSc1nc2ccccc2n1C)c1ccc(O)cc1 | i | i | i | i | -4.9*
SMILES | RGS4 block | RGS4 pot | MrgX1 agonist | MrgX1 allo act | MrgX1 antag
CC(NC(=O)c1ccc(CS(=O)(=O)c2ccc(Cl)cc2)o1)c1ccc2c(c1)OCCO2 (stereo not drawn) | i | -7.4* | i | i | i
COc1ccc(CNc2nc(-c3cccnc3)nn2C(=O)C(C)C)cc1 | i | i | nt | nt | nt
CN1CCN(c2ccccc2NS(=O)(=O)c2ccc3c(c2)CCN3C(=O)C2CCC2)CC1 | i | -9.8* | i | i | i
Cc1cc(/C=C2\SC(=S)N(C)C2=O)c(C)n1-c1cccc(O)c1 | i | i | i | i | -5.7*
O=S(=O)(Nc1cc(Cl)ccc1N1CCCCC1)c1cccs1 | i | i | i | i | -13*
CSc1sccc1/C=C(/C#N)C(=O)c1ccco1 | i | i | 37* | i | i
COc1ccc2nc(/C=N/NC(=O)[C@H](C)NC(=O)OC(C)(C)C)ccc2c1 | i | i | i | i | i
O=C(O)c1cccc(-c2ccc(/C=C3/SC(=Nc4ccccc4)N(Cc4cccnc4)C3=O)o2)c1 | i | i | i | i | -5.1*
O=S(=O)(c1cccs1)N1CCN(c2ccccc2)CC1 | i | i | i | i | i
Cc1nc2scc(C)n2c(=O)c1S(=O)(=O)N1CCN(c2ccc([N+](=O)[O-])cc2)CC1 | i | i | i | i | i
O=C(O)CCCn1cc(NC(=O)c2ccco2)cn1 | i | i | i | i | i
CCOCCc1nnc(NC(=O)C2CCN(C(=O)c3ccco3)CC2)s1 | i | i | i | i | i
Cc1cc(-c2nnc(-c3cccc(Cl)c3)o2)no1 | i | i | i | i | i
C#CCOCCOCCOCCNc1nc(N2CCN(C(=O)CCCCCCCCCCNC(=O)Cn3cc(C[C@@H](C)O)nn3)CC2)nc(N2CCN(C(=O)CCCCCCCCCCNC(=O)[C@@H]([C@H](C)O)n3cc(C)nn3)CC2)n1 | nt | nt | i | i | i
CC[N+](C)(CC)CCC/C(=N/O)C(O)(c1ccccc1)c1ccccc1 | i | -9.7* | i | i | i
O=C1Nc2ccccc2N(O)N1c1ccc(Cl)cc1 | i | i | i | i | i
Cc1nn(Cc2ccc(C(=O)NN)o2)c(C)c1Cl | i | i | i | i | i
COC(=O)c1cc(NS(=O)(=O)c2ccc(Cl)c(N3C(=O)c4ccc(C(=O)O)cc4C3=O)c2)cc(C(=O)OC)c1 | i | i | i | 9.9* | i
CC1=NN(/C(=N\c2nnc(C)s2)Nc2ccc(C)cc2)[C@H](c2ccc(C)cc2)S1 | i | i | 30* | i | i
COc1cc(C)ccc1OCc1cc(C(=O)N2CCN(C)C[C@@H]2c2ccccc2)no1 | i | i | i | i | i
Cc1cc(C)n(CCNS(=O)(=O)c2ccccc2)n1 | i | i | i | i | i
Cc1ccc(C(=O)N/C(=C\c2ccc(-c3ccc([N+](=O)[O-])cc3)o2)C(=O)NC2CCS(=O)(=O)C2)cc1 (stereo not drawn) | i | i | i | i | -4.9*
COc1ccc(N2CCN(C(=O)COC(=O)CNC(=O)c3ccc(C)cc3)CC2)cc1 | i | i | i | i | i

Source: PubChem BioAssay
